Consider four compounds from PMC6702080 (Nature chemical biology, 2019).

Like-named read-outs stand apart in the source and are kept apart here. Some results are limits rather than exact numbers.

One assay concerns the target PCBP1–BolA2 complex (Homo sapiens, UniProt Q15365+Q9H3K6). The experiment in a line: Co-immunoprecipitation of PCBP1 with BolA2-Flag from HEK293 cell lysates. Particulars: 1 mM DTT as alternative reducing agent instead of 5 mM GSH in IP buffer.
Assay [1] addresses PCBP1 KH3 domain C293S variant. The experiment in a line: Fe. Format: binding, human. Particulars: read-out: KD of Fe(II) for C293S KH3. An outline of the steps: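 Fe(II) binding followed as the fall in apo-indicator absorbance (366 nm, shifting toward 325 nm on metal binding). KD from competition; means ± SD, n = 4 independent experiments.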
Assay [2] addresses T1, PCBP1 KH3 domain (WT) (Homo sapiens, UniProt Q15365). The experiment in a line: Fe. The class given is binding. Particulars: for Kd: read-out: KD of Fe(II) for wild-type KH3.
Target sequence in this assay (Q15365 279-356 limits assumed): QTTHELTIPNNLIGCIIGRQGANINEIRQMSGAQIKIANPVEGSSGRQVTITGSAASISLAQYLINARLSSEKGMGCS
Assay [3] deals with T2, PCBP1 KH3 domain (Homo sapiens, UniProt Q15365). Particulars: 10 μM Fe(II) versus no iron.
The target of assay [4] is T2, PCBP1 KH3 domain. The experiment in a line: biochemical. Particulars: 200 nM labeled KH3.
In the next assay the target is BolA2–KH3 complex (Homo sapiens, UniProt Q15365). The experiment in a line: biochemical.
In assay [5] the target is T2, PCBP1 KH3 domain. Particulars: 100 μM 35S-GSH.
In assay [6] the target is T1, PCBP1 KH3 domain (WT). Particulars: wild-type KH3, 100 μM 35S-GSH, +/- 100 μM FeSO4.
Target sequence in this assay (Q15365 287-356 limits assumed): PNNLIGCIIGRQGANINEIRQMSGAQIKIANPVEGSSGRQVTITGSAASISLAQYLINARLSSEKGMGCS
For assay [7] the following is noted: cited from earlier work.

T2 sequence (Q15365 279-356 limits assumed): as the sequence (Q15365 279-356 limits assumed) above
Chain of BolA2–KH3 complex (Q15365 279-356): as the sequence (Q15365 279-356 limits assumed) above
Chain of BolA2–KH3 complex (Q9H3K6 whole entry partner, the tested form may be a part): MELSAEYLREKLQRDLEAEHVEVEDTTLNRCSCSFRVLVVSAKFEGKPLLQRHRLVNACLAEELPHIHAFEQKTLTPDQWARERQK
Chain of PCBP1–BolA2 complex (Q15365 whole entry, the tested form may be a part): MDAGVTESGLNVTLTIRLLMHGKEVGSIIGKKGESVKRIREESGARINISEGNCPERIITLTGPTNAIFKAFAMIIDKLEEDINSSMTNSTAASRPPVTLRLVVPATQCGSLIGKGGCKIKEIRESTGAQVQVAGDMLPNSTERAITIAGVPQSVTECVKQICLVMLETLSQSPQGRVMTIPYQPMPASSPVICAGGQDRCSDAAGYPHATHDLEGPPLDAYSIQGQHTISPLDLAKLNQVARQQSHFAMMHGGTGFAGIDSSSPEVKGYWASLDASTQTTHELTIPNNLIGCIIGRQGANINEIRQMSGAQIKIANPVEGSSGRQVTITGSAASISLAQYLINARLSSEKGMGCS
Chain of PCBP1–BolA2 complex (Q9H3K6 whole entry, the tested form may be a part): as the sequence (Q9H3K6 whole entry partner, the tested form may be a part) above

Regarding `O[C@@H](CS)[C@@H](O)CS` (racemic) [dithiothreitol], at PCBP1–BolA2 complex, the “stabilization of PCBP1–BolA2 complexes” value is recorded as “did not result in stabilization”.
Take `O=S(=O)([O-])[O-].[Fe+2]` [Fe(II), FeSO4]: the Kd in [1] (0 mM GSH) came out at 16.4 ± 2.7 µM; in assay [1] (5 mM GSH), 9.4 ± 1.3 µM; on PCBP1 KH3 domain (WT) [2] (0 mM GSH (absence of glutathione)), 4.2 ± 0.7 µM; on PCBP1 KH3 domain (WT) [2] (5 mM GSH), 0.8 ± 0.1 µM. Besides, the “fold increase of affinity of KH3 for Fe(II) by GSH” value at PCBP1 KH3 domain (WT) [2] (5 mM GSH versus no GSH) is reported as ~ 5 fold.
Consider `N[C@@H](CCC(=O)N[C@@H](CS)C(=O)NCC(=O)O)C(=O)O` [GSH, glutathione], for which the “fold higher affinity of GSH for KH3 with iron” value on PCBP1 KH3 domain [3] is recorded as approximately 5 fold. For the same compound, the Kd amounted to 80 ± 10 µM on PCBP1 KH3 domain [4] (KD of GSH for KH3, buffer containing 10 μM Fe(II) (FeSO4)); 390 ± 50 µM on PCBP1 KH3 domain [4] (apparent KD of GSH for KH3, buffers without iron); 86 ± 25 µM on BolA2–KH3 complex. At PCBP1 KH3 domain [5], the “GSH binding of wild-type KH3 relative to control IPs” value is recorded as 5 fold. In addition, the “increase of GSH binding in the presence of Fe(II)” value on PCBP1 KH3 domain (WT) [6] was determined as 2 fold.
For the compound `[Mn+2]` [manganese], the “fold lower affinity for GSH than Fe(II)” value in assay [7] is recorded as more than 100 fold.
